Results reported in ChEMBL document CHEMBL3392966, “Antiproliferative activity of synthetic fatty acid amides from renewable resources” (Bioorg Med Chem, 2015).
In brackets after ≈: the same amount, converted by molar mass.

Columns and labels:
NCI/ADR-RES [1] = experiment: Antiproliferative activity against human NCI/ADR-RES cells assessed as tumor growth inhibition after 48 hrs by sulforhodamine B assay; format: functional
Method in brief: (§1)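 Tumor cells grown in RPMI 1640 with 5% fetal bovine serum, with penicillin/streptomycin in experimental cultures. Exposed in 96-well plates to samples in DMSO/RPMI at 0.25, 2.5, 25 and 250 µg/mL, 37 °C, 5% CO2, 48 h. Fixed with 50% trichloroacetic acid before (T0) and after treatment, protein stained with sulforhodamine B and read at 540 nm. GI50, TGI and LC50 in µg/mL from dose-response curves by non-linear regression.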

U-251 [2] = experiment: Antiproliferative activity against human U251 cells assessed as tumor growth inhibition after 48 hrs by sulforhodamine B assay; format: functional; conditions: U-251, 48 h; method in brief: as §1
U-251 [3] = experiment: Antiproliferative activity against human U251 cells after 48 hrs by sulforhodamine B assay; format: functional; conditions: U-251, 48 h; method in brief: as §1
MCF7 [4] = experiment: Antiproliferative activity against human MCF7 cells after 48 hrs by sulforhodamine B assay; format: functional; conditions: MCF7, 48 h; method in brief: as §1
786-0 [5] = experiment: Antiproliferative activity against human 786-0 cells assessed as tumor growth inhibition after 48 hrs by sulforhodamine B assay; format: functional; conditions: 786-0, 48 h; method in brief: as §1
MCF7 [6] = experiment: Antiproliferative activity against human MCF7 cells assessed as tumor growth inhibition after 48 hrs by sulforhodamine B assay; format: functional; conditions: MCF7, 48 h; method in brief: as §1
HaCaT [7] = experiment: Cytotoxicity against human HaCaT cells after 48 hrs by sulforhodamine B assay; format: cell-based
[8] = Antiproliferative activity against human OVCAR3 cells after 48 hrs by sulforhodamine B assay; format: functional; conditions: OVCAR-3, 48 h; method in brief: as §1
786-0 [9] = experiment: Antiproliferative activity against human 786-0 cells after 48 hrs by sulforhodamine B assay; format: functional; conditions: 786-0, 48 h; method in brief: as §1
NCI/ADR-RES [10] = experiment: Antiproliferative activity against human NCI/ADR-RES cells after 48 hrs by sulforhodamine B assay; format: functional; method in brief: as §1
[11] = Antiproliferative activity against human PC3 cells assessed as tumor growth inhibition after 48 hrs by sulforhodamine B assay; format: functional; conditions: PC-3, 48 h; method in brief: as §1
[12] = Antiproliferative activity against human PC3 cells after 48 hrs by sulforhodamine B assay; format: functional; conditions: PC-3, 48 h; method in brief: as §1
NCI-H460 [13] = experiment: Antiproliferative activity against human NCI-H460 cells after 48 hrs by sulforhodamine B assay; format: functional; conditions: NCI-H460, 48 h; method in brief: as §1
[14] = Antiproliferative activity against human OVCAR3 cells assessed as tumor growth inhibition after 48 hrs by sulforhodamine B assay; format: functional; conditions: OVCAR-3, 48 h; method in brief: as §1
NCI-H460 [15] = experiment: Antiproliferative activity against human NCI-H460 cells assessed as tumor growth inhibition after 48 hrs by sulforhodamine B assay; format: functional; conditions: NCI-H460, 48 h; method in brief: as §1
HaCaT [16] = experiment: Cytotoxicity against human HaCaT cells assessed as tumor growth inhibition after 48 hrs by sulforhodamine B assay; format: cell-based
Method in brief: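 Non-tumor lines (human HaCaT keratinocytes; Vero) in RPMI 1640 with 5% FBS, with penicillin/streptomycin added to experimental cultures. 48 h exposure at 0.25–250 µg/mL (DMSO/RPMI), 37 °C, 5% CO2. TCA fixation at time zero and at end, sulforhodamine B protein stain, absorbance 540 nm. TGI (total growth inhibition) from non-linear regression of the dose-response curve.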

| SMILES | TGI (NCI/ADR-RES [1]) | TGI (U-251 [2]) | GI50 (U-251 [3]) | GI50 (MCF7 [4]) | TGI (786-0 [5]) | TGI (MCF7 [6]) | LC50 (HaCaT [7]) | GI50 [8] | GI50 (786-0 [9]) | GI50 (NCI/ADR-RES [10]) | TGI [11] | GI50 [12] | GI50 (NCI-H460 [13]) | TGI [14] | TGI (NCI-H460 [15]) | TGI (HaCaT [16]) |
| --- | --- | --- | --- | --- | --- | --- | --- | --- | --- | --- | --- | --- | --- | --- | --- | --- |
| CCCCCCCC/C=C\CCCCCCCC(=O)N1CCCCC1 | 47.4 mg/L (≈ 136 µM) | 25 mg/L (≈ 71.5 µM) | 6.7 mg/L (≈ 19.2 µM) | 7.6 mg/L (≈ 21.7 µM) | 40.7 mg/L (≈ 116 µM) | 33.3 mg/L (≈ 95.3 µM) | 7.7 mg/L (≈ 22 µM) | 9.3 mg/L (≈ 26.6 µM) | 10.6 mg/L (≈ 30.3 µM) | 7.7 mg/L (≈ 22 µM) | 31.8 mg/L (≈ 91 µM) | 8.7 mg/L (≈ 24.9 µM) | 23 mg/L (≈ 65.8 µM) | 35.4 mg/L (≈ 101 µM) | 40.7 mg/L (≈ 116 µM) | 47.9 mg/L (≈ 137 µM) |
| CCCCCCCC/C=C\CCCCCCCC(=O)N1CCOCC1 | 10.6 mg/L (≈ 30.2 µM) | 6.6 mg/L (≈ 18.8 µM) | 2.8 mg/L (≈ 7.96 µM) | 4.9 mg/L (≈ 13.9 µM) | 11.2 mg/L (≈ 31.9 µM) | 13.1 mg/L (≈ 37.3 µM) | 5.3 mg/L (≈ 15.1 µM) | 4.9 mg/L (≈ 13.9 µM) | 4.5 mg/L (≈ 12.8 µM) | 3.3 mg/L (≈ 9.39 µM) | 14.8 mg/L (≈ 42.1 µM) | 5.2 mg/L (≈ 14.8 µM) | 7.9 mg/L (≈ 22.5 µM) | 13.9 mg/L (≈ 39.5 µM) | 34.7 mg/L (≈ 98.7 µM) | 23.2 mg/L (≈ 66 µM) |
| CCCCCC[C@@H](O)C/C=C\CCCCCCCC(=O)NCc1ccccc1 | 46.6 mg/L (≈ 120 µM) | 47.5 mg/L (≈ 123 µM) | 8.6 mg/L (≈ 22.2 µM) | 37.8 mg/L (≈ 97.5 µM) | 71.5 mg/L (≈ 184 µM) | 104 mg/L (≈ 270 µM) | 30.8 mg/L (≈ 79.5 µM) | 31.6 mg/L (≈ 81.5 µM) | 32.3 mg/L (≈ 83.3 µM) | 8.6 mg/L (≈ 22.2 µM) | 123 mg/L (≈ 316 µM) | 123 mg/L (≈ 316 µM) | 32.3 mg/L (≈ 83.3 µM) | 86 mg/L (≈ 222 µM) | 179 mg/L (≈ 461 µM) | 66.5 mg/L (≈ 172 µM) |
| CCCCCC[C@@H](O)C/C=C\CCCCCCCC(=O)N1CCOCC1 | 143 mg/L (≈ 388 µM) | 54.5 mg/L (≈ 148 µM) | 33.1 mg/L (≈ 90 µM) | 41.8 mg/L (≈ 114 µM) | 75.7 mg/L (≈ 206 µM) | 116 mg/L (≈ 314 µM) | 41.3 mg/L (≈ 112 µM) | 31 mg/L (≈ 84.3 µM) | 36 mg/L (≈ 97.9 µM) | 29.4 mg/L (≈ 80 µM) | 72.6 mg/L (≈ 198 µM) | 38.5 mg/L (≈ 105 µM) | 49.1 mg/L (≈ 134 µM) | 62.2 mg/L (≈ 169 µM) | 152 mg/L (≈ 415 µM) | 97.4 mg/L (≈ 265 µM) |
| CCCCC/C=C\C/C=C\CCCCCCCC(=O)N[C@@H](C)c1ccccc1 | 16.4 mg/L (≈ 42.8 µM) | 5.1 mg/L (≈ 13.3 µM) | 0.7 mg/L (≈ 1.82 µM) | 5.3 mg/L (≈ 13.8 µM) | 7.7 mg/L (≈ 20.1 µM) | 38.6 mg/L (≈ 101 µM) | 1.3 mg/L (≈ 3.39 µM) | 3.5 mg/L (≈ 9.12 µM) | 3.2 mg/L (≈ 8.34 µM) | 3 mg/L (≈ 7.82 µM) | 7.7 mg/L (≈ 20.1 µM) | 6.8 mg/L (≈ 17.7 µM) | 6.1 mg/L (≈ 15.9 µM) | 20 mg/L (≈ 52.1 µM) | 38.9 mg/L (≈ 101 µM) | 77.2 mg/L (≈ 201 µM) |
| CCCCCCCCCCCCCCCC(=O)N1CCCC1 | 30 mg/L (≈ 96.9 µM) | 11.4 mg/L (≈ 36.8 µM) | 4.6 mg/L (≈ 14.9 µM) | 4.6 mg/L (≈ 14.9 µM) | 16.1 mg/L (≈ 52 µM) | 13.2 mg/L (≈ 42.6 µM) | 4.8 mg/L (≈ 15.5 µM) | 6.3 mg/L (≈ 20.4 µM) | 5.5 mg/L (≈ 17.8 µM) | 4.6 mg/L (≈ 14.9 µM) | 12.2 mg/L (≈ 39.4 µM) | 4.7 mg/L (≈ 15.2 µM) | 5.9 mg/L (≈ 19.1 µM) | 22.9 mg/L (≈ 74 µM) | 33.5 mg/L (≈ 108 µM) | 12.9 mg/L (≈ 41.7 µM) |
| CCCCCCCCCCCCCCCCCC(=O)N[C@H](C)c1ccccc1 | > 250 mg/L | > 250 mg/L | 161 mg/L (≈ 414 µM) | 0.06 mg/L (≈ 0.155 µM) | > 250 mg/L | > 250 mg/L |  |  |  | 25.7 mg/L (≈ 66.3 µM) | > 250 mg/L |  |  | > 250 mg/L | > 250 mg/L | > 250 mg/L |
| CCCCCCCCCCCCCCCCCC(=O)N[C@@H](C)c1ccccc1 | > 250 mg/L | > 250 mg/L |  |  | > 250 mg/L | > 250 mg/L | 69.5 mg/L (≈ 179 µM) |  |  |  | > 250 mg/L |  |  | > 250 mg/L | > 250 mg/L | > 250 mg/L |
| CCCCCCCC/C=C\CCCCCCCC(=O)NCc1ccccc1 | > 250 mg/L | > 250 mg/L | 55.4 mg/L (≈ 149 µM) | 53.4 mg/L (≈ 144 µM) | > 250 mg/L | > 250 mg/L | 92 mg/L (≈ 248 µM) | 103 mg/L (≈ 278 µM) | 104 mg/L (≈ 281 µM) | 50.3 mg/L (≈ 135 µM) | > 250 mg/L | 107 mg/L (≈ 288 µM) | 94.9 mg/L (≈ 255 µM) | > 250 mg/L | > 250 mg/L | > 250 mg/L |
| CCCCCCCCCCCCCCCC(=O)NCc1ccccc1 | > 250 mg/L | > 250 mg/L |  |  | > 250 mg/L | > 250 mg/L |  |  |  |  | > 250 mg/L |  |  | > 250 mg/L | > 250 mg/L | > 250 mg/L |
